T cruzi inh: blocks replication of Trypanosoma cruzi | actives 1.4% (n = 300,000) | inhibition, % (no concentration beside the values) | AID 1885 | T. cruzi beta-gal in NIH3T3, luminescence, 90 h;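 active = mean inhibition across valid replicates above about 55%, limit read from the data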;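 also: signal also drops with host cell toxicity which is not excluded here; higher percent means less beta-gal luminescence so fewer parasites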
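System – NIH/3T3 host cells with β-galactosidase reporter T. cruzi · Doses – single 50 nL compound addition per well in DMSO · Reagent – 5000 T. cruzi trypomastigotes/well · Medium – Low-serum DMEM with 2% FBS · Timing – ≥90 h infection period, 3 h prior cell attachment · Evaluation – parasite load inhibition, % · Technique – GalScreen luminescence, 60 min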
Beta apoptosis: beta cell apoptosis inhibition; INS-1E cytokine-induced death, ATP luminescence, 48 h; percent of positive-control rescue, neutral wells zero; protection from apoptosis, % (test concentration not listed); actives 0.8% (n = 300,000);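 active = Every replicate reaches about 75%, or at least half do and their mean reaches it too, limit read from the data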;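 also: higher means more ATP so stronger rescue from cytokine killing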
HIF act: HIF pathway transcriptional activation. U2OS HRE-luciferase reporter, luminescence; normalized: DMSO 0%, desferrioxamine 100%. activation, % at 7.5 µM (by protocol). actives 0.32% (n = 300,000). AID 1910;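 active = mean activation of at least 10% of the iron chelator positive control signal, with at least half of replicates also reaching 10%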
A1 inh: inhibitors of the anti-apoptotic protein A1, read as caspase activation | MEF A1-2A-BIM cells, Caspase-Glo 3/7 luminescence, 3 h; percent of clofoctol response, vehicle zero | caspase activation, % (test concentration not listed) | actives 0.066% (n = 330,000) | AID 2462;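 active = over half of replicate activation scores above 10%, or exactly half above 10 with the replicate mean above 10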
KLF5 inhibitor: suppresses KLF5 promoter-driven expression. DLD-1 KLF5 promoter-luciferase reporter, luminescence. inhibition, % at 5 µM. actives 0.23% (n = 290,000). AID 1700;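 active = inhibition above a per-plate limit of that plate's mean compound inhibition plus 3 SD, cut at about 60% in these data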;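 also: higher means less KLF5 promoter-driven luciferase light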
Large screens that a line does not name were inactive. Shown are actives, neighbours in structure and some others; about 2.3% of the full set was active somewhere.

CC(C)c1cccc(C(C)C)c1OC(=O)[C@H]1OC(C(C)(C)C)=C[C@@H]1c1ccccc1	Beta apoptosis 110.9 (no result: T cruzi inh, HIF act, KLF5 inhibitor)
CC(C)CNC(=O)C(=O)NCC1CCCN1S(=O)(=O)c1cccs1 (centres undefined)	none (no result: KLF5 inhibitor)
COc1ccc(CN(Cc2cccnc2)S(=O)(=O)c2ccc(-n3cnnn3)c(C)c2)cc1OC	T cruzi inh 78
CN(CC1CCCN(CCc2ccc(Cl)cc2)C1)C(=O)c1ccco1 (centres undefined)	none
COc1ccc(NC(=O)C2CCN(S(=O)(=O)c3ccc4c(c3)NC(=O)C(C)S4)CC2)cc1 (centres undefined)	none
O=C1c2cccc3cc([N+](=O)[O-])cc(c23)C(=O)N1c1ccccc1O	T cruzi inh 58.3 (no result: Beta apoptosis)
CC(C)NC(=O)N(C)C[C@H]1Oc2ccc(NC(=O)C3CC3)cc2C(=O)N([C@H](C)CO)C[C@@H]1C	none (no result: T cruzi inh, HIF act, KLF5 inhibitor)
Cc1cs/c(=N/C(=S)Nc2ccccc2)n1C	none
CCN(C(=O)CSc1ncn[nH]1)C1CCCCC1	HIF act 77.0
CN(Cc1ccccc1Br)C(=O)CN1C(=O)NC2(CCCCCC2)C1=O	none (no result: T cruzi inh, HIF act, KLF5 inhibitor)
CCCN(CC(=O)Nc1ccccc1C)C(=O)C1CC(=O)N(c2cccc(C)c2C)C1 (centres undefined)	none (no result: KLF5 inhibitor)
Cc1cccc(NC(c2ccc(O)cc2)c2ccc3ccc(C)nc3c2O)n1 (centres undefined)	none
CC1=Nc2cc(C(=O)NCC3CCCO3)ccc2Sc2ccc(C)cc21 (centres undefined)	none
O=C(Nc1cnn(C23CC4CC(CC(C4)C2)C3)c1)c1cc(-c2ccccc2)on1	T cruzi inh 61
CCN(CC)S(=O)(=O)c1ccc(=O)n(CC(=O)N2CCCc3cc(C)ccc32)c1	none (no result: T cruzi inh, HIF act, KLF5 inhibitor)
Fc1ccc(CN(Cc2ccccc2)C(c2cccs2)c2nnnn2C2CCCCC2)cc1 (centres undefined)	T cruzi inh inconclusive, Beta apoptosis 93.8
O=C(CN1CC[n+]2c(-c3cccs3)csc21)c1ccc(Br)cc1	T cruzi inh 60
O=C(CN1CCC(c2nc3ccccc3s2)CC1)NCc1cccs1	T cruzi inh 68
Cc1cc(C)c(Cc2c(C)nc3c(C(=O)NCc4ccco4)cnn3c2C)c(C)c1	T cruzi inh 59
Cc1cc(OCCCCn2ccnc2)cc(C)c1Cl	T cruzi inh 69
Cc1cc(C[n+]2ncsc2N)c2ncccc2c1	none
COc1ccccc1N1CCN(C(=O)c2ccc3[nH]c(C)c(C)c3c2)CC1	none
CC1=CC(C)(C)Nc2ccc(OC(=O)CCN3C(=O)c4ccccc4C3=O)cc21	none
Cc1c(NC(=O)c2ccc(-c3ccc([N+](=O)[O-])cc3Cl)o2)c(=O)n(-c2ccccc2)n1C	T cruzi inh 56
CCOc1ccc(OCCCCN2CCCC2)cc1	none (no result: Beta apoptosis)
CCOC(=O)Cc1ccc(NCc2ccc(Cl)cc2)cc1	T cruzi inh 56
Cc1[nH]c(N=Nc2ccccc2)nc1N=Nc1ccccc1	T cruzi inh 65, Beta apoptosis 100
COc1ccc(-c2nn(-c3ccccc3)cc2CNC[C@H]2O[C@@H](n3cnc4c(N)ncnc43)[C@H](O)[C@@H]2O)cc1	none (no result: T cruzi inh, HIF act, KLF5 inhibitor)
Cc1sc2nc(C3CC3)nc(SCC(=O)N3CCc4ccccc4C3)c2c1C	none
CC1=CC(C)[C@H](/C=N/n2c(=O)[nH]c3c([nH]c4ccc(Br)cc43)c2=O)C(C)C1 (some centres undefined)	T cruzi inh 64
Cc1ccc(C(=O)NNc2cc(N3CCCC3)nc(N3CCCC3)n2)cc1	T cruzi inh 81.4
COc1ccc(Cl)cc1S(=O)(=O)N1CCC(C(=O)N2CCOCC2)CC1	none
Cc1onc(-c2ccccc2)c1C(=O)NC(=S)NNC(=O)c1ccc(O)cc1	none
O=C(NCCc1ccncc1)Nc1ccc(Cl)c(Cl)c1	T cruzi inh 68
Brc1ccc(-c2nnc(-c3ccccc3)c(N3CCSCC3)n2)cc1	none
CC(=O)N1CCC(=NNc2nc3ccccc3[nH]2)CC1	HIF act 22
CCCN(CC(=O)Nc1ccccc1OC)C(=O)C1=COCCO1	none (no result: T cruzi inh, HIF act, KLF5 inhibitor)
CN(Cc1c(F)cccc1Cl)C(=O)c1cc2ccccc2o1	Beta apoptosis 99
CCOc1cccc(CN(C)CC2CCCN(CCc3ccc(Cl)cc3)C2)c1O (centres undefined)	none (no result: Beta apoptosis)
O=C(NCCc1c[nH]c2ccccc12)c1ccc([N+](=O)[O-])cc1	A1 inh inconclusive
CCN(C(=O)CSc1n[nH]c(N)n1)c1cccc2ccccc12	none (no result: T cruzi inh, HIF act, KLF5 inhibitor)
C/C(=N\Nc1ccc(F)cc1)c1ccc(N2CCOCC2)c(F)c1	none
COc1ccc(C(CC(=O)O)N2C(=O)CCC2=O)cc1 (centres undefined)	none
CC(C)[C@H](NC(=O)c1ccco1)C(=O)OCc1cc(=O)n2c(n1)sc1ccccc12	HIF act 20
O=C(NC1=C(Nc2ccc(Cl)cc2)C(=O)c2ccccc2C1=O)c1ccccc1	Beta apoptosis 117
Cc1occc1-c1nnc(-c2cc([N+](=O)[O-])cc([N+](=O)[O-])c2)o1	T cruzi inh 66
CCC1(c2ccccc2)NC(=O)N(CC(=O)Nc2ccccc2C(=O)N2CCCCC2)C1=O (centres undefined)	none (no result: KLF5 inhibitor)
CN1CCN(Cc2cccc(Oc3ccc(Cl)cc3)c2)CC1	T cruzi inh 74.6
COc1ccc(Cc2nc3c4c(ncn3n2)Oc2ccc3ccccc3c2C4c2ccc(OC)c(OC)c2)cc1 (centres undefined)	T cruzi inh 57.2
Oc1ccccc1N=Nc1ccccc1O	T cruzi inh 59, HIF act 202 (no result: Beta apoptosis, A1 inh)
Cc1cccc2nc(-c3ccccc3)nc(N3CCC(O)(c4ccc(Cl)cc4)CC3)c12	T cruzi inh 60
CC(=O)NS(=O)(=O)c1ccc(NC(=S)NC(=O)C2CCC2)cc1	none (no result: Beta apoptosis, A1 inh)
O=C(Nc1ccccn1)c1ccc(C(=O)c2ccccc2)cc1	none (no result: KLF5 inhibitor)
COc1cccc(NC(=O)c2cc([N+](=O)[O-])ccc2NCc2cccnc2)c1	none
CCCCOc1ccc(OC(=O)c2cccnc2)cc1	none
Cc1cccc(C(C)(C)C)c1OCCn1ccnc1	none
C#CC[N+](C)(C)CCCCCCCCCCCC	Beta apoptosis 101
COC(=O)C(C)Oc1cc(OC(C)C(=O)OC)c2c(-c3ccccc3)cc(=O)oc2c1 (centres undefined)	A1 inh 5.3
COc1ccccc1COCC(O)CN1CCN(S(=O)(=O)c2cccc(F)c2)CC1 (centres undefined)	none (no result: T cruzi inh, HIF act, KLF5 inhibitor)
Cc1ccc(C2CC(c3cccs3)=NN2C(=O)CCl)cc1 (centres undefined)	T cruzi inh 59.0
Cc1cccc(CN(C)CCc2ccccn2)c1	T cruzi inh 61.3
CC(=O)c1ccc(OCc2cc(C(=O)NC3CCCCC3)no2)cc1	none
Cc1ccc(S(=O)(=O)NCC(=O)Nc2cccnc2)cc1C	none (no result: T cruzi inh, HIF act, KLF5 inhibitor)
CC1Oc2cc3oc4c(O)c5c(cc4c(=O)c3c(O)c2C1(C)C)C=CC(C)(C)O5 (centres undefined)	none (no result: KLF5 inhibitor)
COc1ccc(OC(C)C(=O)NC2CCCCCC2)cc1 (centres undefined)	none
CCOC(=O)c1cnc(Nc2nc3ccccc3o2)nc1CSC(=S)N(CC)CC	T cruzi inh 61
COc1ccc2c(c1)c(C(=O)N/N=C/c1cccc(Br)c1)c(C)n2C	T cruzi inh 55
